Data reported in ChEMBL document CHEMBL4346701, “Synthesis and biological evaluation of tryptophan-derived rhodanine derivatives as PTP1B inhibitors and anti-bacterial agents” (Eur J Med Chem, 2019).
In brackets after ≈: the same amount, converted by molar mass.

Key:
[1] = target: T1, Tyrosine-protein phosphatase non-receptor type 1 (Homo sapiens, UniProt P18031); assay: Inhibition of human recombinant GST-tagged PTP1B expressed in Escherichia coli BL21 (DE3) using pNPP as substrate measured for 2 mins by colorimetric analysis
T1 sequence (P18031 whole entry): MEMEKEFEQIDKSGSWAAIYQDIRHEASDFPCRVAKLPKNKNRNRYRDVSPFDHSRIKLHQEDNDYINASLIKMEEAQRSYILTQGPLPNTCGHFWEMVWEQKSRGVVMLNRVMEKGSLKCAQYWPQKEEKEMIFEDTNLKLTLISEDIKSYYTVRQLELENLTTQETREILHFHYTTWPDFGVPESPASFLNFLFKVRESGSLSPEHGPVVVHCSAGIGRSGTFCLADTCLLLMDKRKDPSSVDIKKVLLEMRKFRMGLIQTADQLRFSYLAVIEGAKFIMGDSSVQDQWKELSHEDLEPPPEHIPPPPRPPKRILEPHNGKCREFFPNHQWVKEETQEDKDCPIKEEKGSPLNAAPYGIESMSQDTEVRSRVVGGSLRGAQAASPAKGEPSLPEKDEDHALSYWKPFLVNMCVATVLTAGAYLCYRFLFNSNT

Staphylococcus aureus [2] = assay: Antibacterial activity against Staphylococcus aureus RN4220 assessed as reduction in bacterial cell growth incubated for 24 hrs by ELISA; assay type: functional; conditions: RN4220, 24 h
Outline: (§1)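 MICs determined by serial dilution in 96-well microtiter plates. The strain panel included Gram-positive S. aureus strains and multidrug-resistant clinical isolates. Gatifloxacin, moxifloxacin, norfloxacin and oxacillin served as antibacterial positive controls.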

Streptococcus mutans = assay: Antibacterial activity against Streptococcus mutans KCTC3289 assessed as reduction in bacterial cell growth incubated for 24 hrs by ELISA; assay type: functional; conditions: KCTC3289, 24 h
Outline: (§2)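 MIC determined by serial dilution in 96-well microtiter plates. Strains used were E. coli 1924 and P. aeruginosa 2742 (Gram-negative), S. mutans 3289 (Gram-positive) and the fungus C. albicans 7535. Gatifloxacin, moxifloxacin, norfloxacin and oxacillin served as antibacterial reference agents, and fluconazole as the antifungal reference.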

Escherichia coli = assay: Antibacterial activity against Escherichia coli 1924 assessed as reduction in bacterial cell growth incubated for 24 hrs by ELISA; assay type: functional; conditions: Escherichia coli, 1924, 24 h; outline: as §2
Pseudomonas aeruginosa = assay: Antibacterial activity against Pseudomonas aeruginosa 2742 assessed as reduction in bacterial cell growth incubated for 24 hrs by ELISA; assay type: functional; conditions: Pseudomonas aeruginosa, 2742, 24 h; outline: as §2
Candida albicans = assay: Antifungal activity against Candida albicans 7535 assessed as reduction in bacterial cell growth incubated for 24 hrs by ELISA; assay type: functional; conditions: Candida albicans, 7535, 24 h; outline: as §2
Staphylococcus aureus [3] = assay: Antibacterial activity against Methicillin-resistant Staphylococcus aureus CCARM 3167 assessed as reduction in bacterial cell growth incubated for 24 hrs by ELISA; assay type: functional; conditions: CCARM 3167, 24 h; outline: as §1
Staphylococcus aureus [4] = assay: Antibacterial activity against Methicillin-resistant Staphylococcus aureus CCARM 3506 assessed as reduction in bacterial cell growth incubated for 24 hrs by ELISA; assay type: functional; conditions: CCARM 3506, 24 h; outline: as §1
Staphylococcus aureus [5] = assay: Antibacterial activity against Quinolone-resistant Staphylococcus aureus CCARM 3505 assessed as reduction in bacterial cell growth incubated for 24 hrs by ELISA; assay type: functional; conditions: CCARM 3505, 24 h; outline: as §1
Staphylococcus aureus [6] = assay: Antibacterial activity against Quinolone-resistant Staphylococcus aureus CCARM 3519 assessed as reduction in bacterial cell growth incubated for 24 hrs by ELISA; assay type: functional; conditions: CCARM 3519, 24 h; outline: as §1
Staphylococcus aureus [7] = assay: Antibacterial activity against Staphylococcus aureus KCTC209 assessed as reduction in bacterial cell growth incubated for 24 hrs by ELISA; assay type: functional; conditions: KCTC209, 24 h; outline: as §1
Staphylococcus aureus [8] = assay: Antibacterial activity against Staphylococcus aureus KCTC503 assessed as reduction in bacterial cell growth incubated for 24 hrs by ELISA; assay type: functional; conditions: KCTC503, 24 h; outline: as §1

In the case of `COc1cccc(COc2ccc3cc(/C=C4\SC(=S)N(C(Cc5c[nH]c6ccccc56)C(=O)O)C4=O)ccc3c2)c1` (configuration not stated), the IC50 [1] is reported as 1.67 µM, the MIC (Staphylococcus aureus [2]) is reported as 8 µg/mL (≈ 13.5 µM) and the MIC (Streptococcus mutans) is reported as 8 µg/mL (≈ 13.5 µM). The MIC (Escherichia coli) was 16 µg/mL (≈ 26.9 µM), the MIC (Pseudomonas aeruginosa) was greater than 64 µg/mL and the MIC (Candida albicans) was greater than 64 µg/mL. It also gave an MIC (Staphylococcus aureus [3]) of 8 µg/mL (≈ 13.5 µM), an MIC (Staphylococcus aureus [4]) of 16 µg/mL (≈ 26.9 µM) and an MIC (Staphylococcus aureus [5]) of 8 µg/mL (≈ 13.5 µM). For the same molecule, the MIC (Staphylococcus aureus [6]) was 16 µg/mL (≈ 26.9 µM).
Work on `O=C(O)C(Cc1c[nH]c2ccccc12)N1C(=O)/C(=C/c2ccc3cc(OCc4cccc(Cl)c4)ccc3c2)SC1=S` (configuration not stated) yielded an IC50 [1] of 0.72 µM, an MIC (Staphylococcus aureus [2]) of 4 µg/mL (≈ 6.68 µM) and an MIC (Streptococcus mutans) of 2 µg/mL (≈ 3.34 µM). The MIC (Escherichia coli) was 2 µg/mL (≈ 3.34 µM), the MIC (Pseudomonas aeruginosa) was greater than 64 µg/mL and the MIC (Candida albicans) was greater than 64 µg/mL. It also gave an MIC (Staphylococcus aureus [3]) of 2 µg/mL (≈ 3.34 µM), an MIC (Staphylococcus aureus [4]) of 4 µg/mL (≈ 6.68 µM) and an MIC (Staphylococcus aureus [5]) of 8 µg/mL (≈ 13.4 µM). For the same molecule, the MIC (Staphylococcus aureus [6]) was 8 µg/mL (≈ 13.4 µM).
Molecule `O=C(O)C(Cc1c[nH]c2ccccc12)N1C(=O)/C(=C/c2cccc(OCc3ccc(Br)cc3)c2)SC1=S` (configuration not stated) has an IC50 [1] of 2.7 µM, an MIC (Staphylococcus aureus [2]) of 2 µg/mL (≈ 3.37 µM) and an MIC (Staphylococcus aureus [7]) of 4 µg/mL (≈ 6.74 µM). The MIC (Staphylococcus aureus [8]) was 4 µg/mL (≈ 6.74 µM), the MIC (Streptococcus mutans) was 4 µg/mL (≈ 6.74 µM) and the MIC (Escherichia coli) was 8 µg/mL (≈ 13.5 µM). For the same molecule, the MIC (Pseudomonas aeruginosa) was greater than 64 µg/mL, the MIC (Candida albicans) was greater than 64 µg/mL and the MIC (Staphylococcus aureus [3]) was 8 µg/mL (≈ 13.5 µM). The MIC (Staphylococcus aureus [4]) was 8 µg/mL (≈ 13.5 µM), the MIC (Staphylococcus aureus [5]) was 8 µg/mL (≈ 13.5 µM) and the MIC (Staphylococcus aureus [6]) was 4 µg/mL (≈ 6.74 µM).
With `COc1cc(/C=C2\SC(=S)N(C(Cc3c[nH]c4ccccc34)C(=O)O)C2=O)ccc1OCc1ccc(C)cc1` (configuration not stated) the IC50 [1] was 3.6 µM, the MIC (Staphylococcus aureus [2]) was 2 µg/mL (≈ 3.58 µM) and the MIC (Staphylococcus aureus [7]) was 2 µg/mL (≈ 3.58 µM). For the same molecule, the MIC (Staphylococcus aureus [8]) was 4 µg/mL (≈ 7.16 µM), the MIC (Streptococcus mutans) was 2 µg/mL (≈ 3.58 µM) and the MIC (Escherichia coli) was 2 µg/mL (≈ 3.58 µM). The MIC (Pseudomonas aeruginosa) was greater than 64 µg/mL, the MIC (Candida albicans) was greater than 64 µg/mL and the MIC (Staphylococcus aureus [3]) was 4 µg/mL (≈ 7.16 µM). For the same molecule, the MIC (Staphylococcus aureus [4]) was 2 µg/mL (≈ 3.58 µM), the MIC (Staphylococcus aureus [5]) was 2 µg/mL (≈ 3.58 µM) and the MIC (Staphylococcus aureus [6]) was 8 µg/mL (≈ 14.3 µM).
`Cc1onc(-c2ccccc2)c1C(=O)N[C@@H]1C(=O)N2[C@@H]1SC(C)(C)[C@@H]2C(=O)O` [OXACILLIN] was tested, and the MIC (Staphylococcus aureus [3]) was greater than 64 µg/mL, the MIC (Staphylococcus aureus [4]) was greater than 64 µg/mL and the MIC (Staphylococcus aureus [5]) was 1 µg/mL (≈ 2.49 µM). For the same molecule, the MIC (Staphylococcus aureus [6]) was 1 µg/mL (≈ 2.49 µM).
`CCn1cc(C(=O)O)c(=O)c2cc(F)c(N3CCNCC3)cc21` [NORFLOXACIN] gave an MIC (Staphylococcus aureus [3]) of 8 µg/mL (≈ 25.1 µM), an MIC (Staphylococcus aureus [4]) of 4 µg/mL (≈ 12.5 µM) and an MIC (Staphylococcus aureus [5]) greater than 64 µg/mL. For the same molecule, the MIC (Staphylococcus aureus [6]) was greater than 64 µg/mL.
For `O=C(O)C(Cc1c[nH]c2ccccc12)N1C(=O)/C(=C/c2cccc(OCc3ccccc3)c2)SC1=S` (configuration not stated), the IC50 [1] was 8.23 µM, the MIC (Staphylococcus aureus [2]) was 4 µg/mL (≈ 7.77 µM) and the MIC (Staphylococcus aureus [7]) was 8 µg/mL (≈ 15.5 µM). It also gave an MIC (Staphylococcus aureus [8]) of 8 µg/mL (≈ 15.5 µM), an MIC (Streptococcus mutans) of 8 µg/mL (≈ 15.5 µM) and an MIC (Escherichia coli) of 8 µg/mL (≈ 15.5 µM). The MIC (Pseudomonas aeruginosa) was greater than 64 µg/mL, the MIC (Candida albicans) was greater than 64 µg/mL and the MIC (Staphylococcus aureus [3]) was 8 µg/mL (≈ 15.5 µM). It also gave an MIC (Staphylococcus aureus [4]) of 8 µg/mL (≈ 15.5 µM), an MIC (Staphylococcus aureus [5]) of 8 µg/mL (≈ 15.5 µM) and an MIC (Staphylococcus aureus [6]) of 8 µg/mL (≈ 15.5 µM).
Molecule `Cc1ccc(COc2ccc(/C=C3\SC(=S)N(C(Cc4c[nH]c5ccccc45)C(=O)O)C3=O)cc2)cc1` (configuration not stated) has an IC50 [1] of 5.93 µM, an MIC (Staphylococcus aureus [2]) of 4 µg/mL (≈ 7.57 µM) and an MIC (Staphylococcus aureus [7]) of 4 µg/mL (≈ 7.57 µM). For the same molecule, the MIC (Staphylococcus aureus [8]) was 8 µg/mL (≈ 15.1 µM), the MIC (Streptococcus mutans) was 4 µg/mL (≈ 7.57 µM) and the MIC (Escherichia coli) was 8 µg/mL (≈ 15.1 µM). The MIC (Pseudomonas aeruginosa) was greater than 64 µg/mL, the MIC (Candida albicans) was greater than 64 µg/mL and the MIC (Staphylococcus aureus [3]) was 8 µg/mL (≈ 15.1 µM). For the same molecule, the MIC (Staphylococcus aureus [4]) was 8 µg/mL (≈ 15.1 µM), the MIC (Staphylococcus aureus [5]) was 8 µg/mL (≈ 15.1 µM) and the MIC (Staphylococcus aureus [6]) was 16 µg/mL (≈ 30.3 µM).
With `O=C(O)CN1C(=O)/C(=C/c2ccc3cc(OCc4ccc(F)cc4)ccc3c2)SC1=S` the MIC (Staphylococcus aureus [2]) was 4 µg/mL (≈ 8.82 µM), the MIC (Staphylococcus aureus [8]) was 4 µg/mL (≈ 8.82 µM) and the MIC (Escherichia coli) was greater than 64 µg/mL. The MIC (Pseudomonas aeruginosa) was greater than 64 µg/mL, the MIC (Candida albicans) was greater than 64 µg/mL and the MIC (Staphylococcus aureus [3]) was 4 µg/mL (≈ 8.82 µM). It also gave an MIC (Staphylococcus aureus [4]) of 2 µg/mL (≈ 4.41 µM), an MIC (Staphylococcus aureus [5]) of 4 µg/mL (≈ 8.82 µM) and an MIC (Staphylococcus aureus [6]) of 4 µg/mL (≈ 8.82 µM).
With `COc1c(N2CCNC(C)C2)c(F)cc2c(=O)c(C(=O)O)cn(C3CC3)c12` (configuration not stated) [GATIFLOXACIN] the MIC (Staphylococcus aureus [2]) was 0.25 µg/mL (≈ 0.666 µM), the MIC (Staphylococcus aureus [7]) was 2 µg/mL (≈ 5.33 µM) and the MIC (Staphylococcus aureus [8]) was 4 µg/mL (≈ 10.7 µM). The MIC (Streptococcus mutans) was 0.25 µg/mL (≈ 0.666 µM), the MIC (Escherichia coli) was 2 µg/mL (≈ 5.33 µM) and the MIC (Pseudomonas aeruginosa) was 1 µg/mL (≈ 2.66 µM). For the same molecule, the MIC (Staphylococcus aureus [3]) was 2 µg/mL (≈ 5.33 µM), the MIC (Staphylococcus aureus [4]) was 2 µg/mL (≈ 5.33 µM) and the MIC (Staphylococcus aureus [5]) was 8 µg/mL (≈ 21.3 µM). The MIC (Staphylococcus aureus [6]) was 4 µg/mL (≈ 10.7 µM).
`COc1c(N2C[C@@H]3CCCN[C@@H]3C2)c(F)cc2c(=O)c(C(=O)O)cn(C3CC3)c12` [MOXIFLOXACIN] was tested, and the MIC (Staphylococcus aureus [2]) was 0.25 µg/mL (≈ 0.623 µM), the MIC (Staphylococcus aureus [8]) was 2 µg/mL (≈ 4.98 µM) and the MIC (Streptococcus mutans) was 0.25 µg/mL (≈ 0.623 µM). For the same molecule, the MIC (Candida albicans) was 0.5 µg/mL (≈ 1.25 µM) and the MIC (Staphylococcus aureus [6]) was 4 µg/mL (≈ 9.96 µM).
With `COc1cc(/C=C2\SC(=S)N(C(Cc3c[nH]c4ccccc34)C(=O)O)C2=O)ccc1OCc1ccccc1` (configuration not stated) the IC50 [1] was 5.77 µM, the MIC (Staphylococcus aureus [2]) was 8 µg/mL (≈ 14.7 µM) and the MIC (Staphylococcus aureus [7]) was 8 µg/mL (≈ 14.7 µM). For the same molecule, the MIC (Staphylococcus aureus [8]) was 8 µg/mL (≈ 14.7 µM), the MIC (Streptococcus mutans) was 8 µg/mL (≈ 14.7 µM) and the MIC (Escherichia coli) was 16 µg/mL (≈ 29.4 µM). For the same molecule, the MIC (Pseudomonas aeruginosa) was greater than 64 µg/mL, the MIC (Candida albicans) was greater than 64 µg/mL and the MIC (Staphylococcus aureus [3]) was 8 µg/mL (≈ 14.7 µM). For the same molecule, the MIC (Staphylococcus aureus [4]) was 8 µg/mL (≈ 14.7 µM), the MIC (Staphylococcus aureus [5]) was 8 µg/mL (≈ 14.7 µM) and the MIC (Staphylococcus aureus [6]) was 16 µg/mL (≈ 29.4 µM).
